Test results: ChEMBL document CHEMBL1287651, “Synthesis and in vitro antibacterial activity of fluoroquinolone derivatives containing 3-(N'-alkoxycarbamimidoyl)-4-(alkoxyimino) pyrrolidines” (2010)
≈ marks a conversion by molar mass, not a printed value.

Columns and labels:
Format in all cases: functional
[1] = test system: Staphylococcus aureus; experiment: Antibacterial activity against Staphylococcus aureus ATCC […] after 18 to 24 hrs by twofold serial dilution method
Method in brief: (§1)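 MIC determined by the standard twofold serial dilution method on agar media, screening against Gram-positive and Gram-negative strains. Levofloxacin and gemifloxacin were run alongside as reference drugs.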

[2] = test system: Staphylococcus aureus; experiment: Antibacterial activity against methicillin-resistant Staphylococcus aureus 08-1 after 18 to 24 hrs by twofold serial dilution method
Method in brief: (§2)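 Standard twofold serial agar dilution method on agar media for MIC determination. Screened against representative Gram-positive and Gram-negative strains. Levofloxacin and GMFX served as control drugs.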

[3] = test system: Staphylococcus aureus; experiment: Antibacterial activity against methicillin-sensitive Staphylococcus aureus 08-2 after 18 to 24 hrs by twofold serial dilution method; method in brief: as §2
[4] = test system: Staphylococcus epidermidis; experiment: Antibacterial activity against methicillin-resistant Staphylococcus epidermidis 09-2 after 18 to 24 hrs by twofold serial dilution method; method in brief: as §2
[5] = test system: Staphylococcus epidermidis; experiment: Antibacterial activity against methicillin-resistant Staphylococcus epidermidis 09-3 after 18 to 24 hrs by twofold serial dilution method; method in brief: as §2
[6] = test system: Staphylococcus epidermidis; experiment: Antibacterial activity against methicillin-resistant Staphylococcus epidermidis 09-4 after 18 to 24 hrs by twofold serial dilution method; method in brief: as §2
[7] = test system: Staphylococcus epidermidis; experiment: Antibacterial activity against methicillin-sensitive Staphylococcus epidermidis 09-3 after 18 to 24 hrs by twofold serial dilution method; method in brief: as §2
[8] = test system: Staphylococcus epidermidis; experiment: Antibacterial activity against methicillin-sensitive Staphylococcus epidermidis 09-6 after 18 to 24 hrs by twofold serial dilution method; method in brief: as §2
[9] = test system: Streptococcus pneumoniae; experiment: Antibacterial activity against Streptococcus pneumoniae 08-2 after 18 to 24 hrs by twofold serial dilution method; method in brief: as §1
[10] = test system: Streptococcus pneumoniae; experiment: Antibacterial activity against Streptococcus pneumoniae 08-4 after 18 to 24 hrs by twofold serial dilution method; method in brief: as §1
[11] = test system: Enterococcus faecium; experiment: Antibacterial activity against Enterococcus faecium 08-2 after 18 to 24 hrs by twofold serial dilution method; method in brief: as §1
[12] = test system: Enterococcus faecium; experiment: Antibacterial activity against Enterococcus faecium 08-7 after 18 to 24 hrs by twofold serial dilution method; method in brief: as §1
[13] = test system: Enterococcus faecalis; experiment: Antibacterial activity against Enterococcus faecalis 08-10 after 18 to 24 hrs by twofold serial dilution method; method in brief: as §1
[14] = test system: Enterococcus faecalis; experiment: Antibacterial activity against Enterococcus faecalis 08-12 after 18 to 24 hrs by twofold serial dilution method; method in brief: as §1
[15] = test system: Escherichia coli; experiment: Antibacterial activity against Escherichia coli ATCC 25922 after 18 to 24 hrs by twofold serial dilution method; method in brief: as §1
[16] = test system: Escherichia coli; experiment: Antibacterial activity against Escherichia coli 08-21 after 18 to 24 hrs by twofold serial dilution method; method in brief: as §1
[17] = test system: Escherichia coli; experiment: Antibacterial activity against Escherichia coli 08-22 after 18 to 24 hrs by twofold serial dilution method; method in brief: as §1
[18] = test system: Klebsiella pneumoniae; experiment: Antibacterial activity against Klebsiella pneumoniae 09-21 after 18 to 24 hrs by twofold serial dilution method; method in brief: as §1
[19] = test system: Klebsiella pneumoniae; experiment: Antibacterial activity against Klebsiella pneumoniae 09-22 after 18 to 24 hrs by twofold serial dilution method; method in brief: as §1
[20] = test system: Klebsiella pneumoniae; experiment: Antibacterial activity against Klebsiella pneumoniae 09-23 after 18 to 24 hrs by twofold serial dilution method; method in brief: as §1
[21] = test system: Pseudomonas aeruginosa; experiment: Antibacterial activity against Pseudomonas aeruginosa ATCC 27853 after 18 to 24 hrs by twofold serial dilution method; method in brief: as §1
[22] = test system: Pseudomonas aeruginosa; experiment: Antibacterial activity against Pseudomonas aeruginosa 09-32 after 18 to 24 hrs by twofold serial dilution method; method in brief: as §1
[23] = test system: Pseudomonas aeruginosa; experiment: Antibacterial activity against Pseudomonas aeruginosa 09-33 after 18 to 24 hrs by twofold serial dilution method; method in brief: as §1
[24] = test system: Pseudomonas aeruginosa; experiment: Antibacterial activity against Pseudomonas aeruginosa 09-34 after 18 to 24 hrs by twofold serial dilution method; method in brief: as §1
[25] = test system: Pseudomonas aeruginosa; experiment: Antibacterial activity against Pseudomonas aeruginosa 09-35 after 18 to 24 hrs by twofold serial dilution method; method in brief: as §1

Compound | MIC [1] [µg/mL] | MIC [2] [µg/mL] | MIC [3] [µg/mL] | MIC [4] [µg/mL] | MIC [5] [µg/mL] | MIC [6] [µg/mL] | MIC [7] [µg/mL] | MIC [8] [µg/mL] | MIC [9] [µg/mL] | MIC [10] [µg/mL] | MIC [11] [µg/mL] | MIC [12] [µg/mL] | MIC [13] [µg/mL] | MIC [14] [µg/mL] | MIC [15] [µg/mL] | MIC [16] [µg/mL] | MIC [17] [µg/mL] | MIC [18] [µg/mL] | MIC [19] [µg/mL] | MIC [20] [µg/mL] | also measured
CO/N=C1\CN(c2c(F)cc3c(=O)c(C(=O)O)cn4c3c2OC[C@@H]4C)CC1/C(N)=N\O (stereo not given in full) | 0.125 (≈ 0.288 µM) | 0.25 (≈ 0.577 µM) | 4 (≈ 9.23 µM) | 0.25 (≈ 0.577 µM) | 0.25 (≈ 0.577 µM) | 0.25 (≈ 0.577 µM) | 0.25 (≈ 0.577 µM) | 0.25 (≈ 0.577 µM) | 0.25 (≈ 0.577 µM) | 16 (≈ 36.9 µM) | > 128 | > 128 | > 128 | > 128 | 128 (≈ 295 µM) | > 128 | > 128 | > 128 | 16 (≈ 36.9 µM) | > 128 | MIC [21]: 32 µg/mL (≈ 73.8 µM); MIC [22]: 64 µg/mL (≈ 148 µM); MIC [23]: > 128 µg/mL; MIC [24]: > 128 µg/mL; MIC [25]: 128 µg/mL (≈ 295 µM)
CCO/N=C1\CN(c2c(F)cc3c(=O)c(C(=O)O)cn4c3c2OC[C@@H]4C)CC1/C(N)=N\O (stereo not given in full) | 0.25 (≈ 0.559 µM) | 0.25 (≈ 0.559 µM) | 0.25 (≈ 0.559 µM) | 0.5 (≈ 1.12 µM) | 0.25 (≈ 0.559 µM) | 0.5 (≈ 1.12 µM) | 0.25 (≈ 0.559 µM) | 0.25 (≈ 0.559 µM) | > 128 | 16 (≈ 35.8 µM) | > 128 | > 128 | > 128 | > 128 | > 128 | > 128 | > 128 | > 128 | 16 (≈ 35.8 µM) | > 128 | MIC [21]: 32 µg/mL (≈ 71.5 µM); MIC [22]: 64 µg/mL (≈ 143 µM); MIC [23]: > 128 µg/mL; MIC [24]: > 128 µg/mL; MIC [25]: 64 µg/mL (≈ 143 µM)
CO/N=C1\CN(c2c(F)cc3c(=O)c(C(=O)O)cn4c3c2OC[C@@H]4C)CC1/C(N)=N\OC (stereo not given in full) | 0.125 (≈ 0.279 µM) | 0.25 (≈ 0.559 µM) | 0.25 (≈ 0.559 µM) | 0.25 (≈ 0.559 µM) | 0.25 (≈ 0.559 µM) | 0.25 (≈ 0.559 µM) | 0.25 (≈ 0.559 µM) | 0.25 (≈ 0.559 µM) | 16 (≈ 35.8 µM) | 0.25 (≈ 0.559 µM) | 128 (≈ 286 µM) | 128 (≈ 286 µM) | > 128 | > 128 | 128 (≈ 286 µM) | > 128 | > 128 | > 128 | 0.5 (≈ 1.12 µM) | > 128 | MIC [21]: 4 µg/mL (≈ 8.94 µM); MIC [22]: 8 µg/mL (≈ 17.9 µM); MIC [23]: > 128 µg/mL; MIC [24]: > 128 µg/mL; MIC [25]: 8 µg/mL (≈ 17.9 µM)
